Assay results pooled from the literature.
Compare with care: the assays were run in different laboratories.
Target: Testis-specific serine/threonine-protein kinase 3 (TSSK3, Homo sapiens, UniProt Q96PN8)
One construct used (Q96PN8 1-268): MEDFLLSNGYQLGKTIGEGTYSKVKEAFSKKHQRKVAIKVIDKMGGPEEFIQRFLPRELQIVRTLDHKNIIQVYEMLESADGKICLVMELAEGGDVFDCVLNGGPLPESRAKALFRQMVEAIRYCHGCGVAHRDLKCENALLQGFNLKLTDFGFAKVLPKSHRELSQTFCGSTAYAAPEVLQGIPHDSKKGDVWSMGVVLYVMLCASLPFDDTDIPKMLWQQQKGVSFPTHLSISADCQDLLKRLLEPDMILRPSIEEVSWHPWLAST

| Compound | read-out | mode | technique | tested at | measurement | result |
| --- | --- | --- | --- | --- | --- | --- |
| Cc1sc(C(=O)NC2COC2)cc1-n1cc(NC(=O)Nc2c(F)cccc2Cl)cn1 | enzyme activity | inhibitor |  | 10 µM | remaining activity | 100% |
| Cc1ccc(C(=O)Nc2ccc(CN3CCN(C)CC3)c(C(F)(F)F)c2)cc1C#Cc1cnc2cccnn12 | enzyme activity | inhibitor |  | 23.5 nM | remaining activity | 84% |
| Nc1ncnc2occ(-c3ccc(NC(=O)Nc4cc(C(F)(F)F)ccc4F)cc3)c12 | cell-free assay | inhibitor |  | 20 µM | remaining signal | 39% |
| CC(C)(O)[C@H]1CC[C@H](Nc2ccc3ncc(-c4cccc(C(F)(F)F)c4)n3n2)CC1 | enzyme activity | inhibitor |  | 1 µM | remaining activity | 110% |
| CO[C@H]1CC[C@H](CNc2ccc(S(=O)(=O)NC(=O)c3ccc(N4CCN(CC5=C(c6ccc(Cl)cc6)CC(C)(C)CC5)CC4)cc3Oc3cnc4[nH]ccc4c3)cc2[N+](=O)[O-])CC1 | cell-free assay |  | competition with immobilised ligand | 1 µM | remaining binding | 70% |
| COc1cc(Cl)c(C(=O)N[C@@H](CN[C@H]2CC[C@@H](N)CC2)Cc2ccc(C#N)cc2)cc1-c1ccc(CN[C@H](C)c2ccc(C)cc2)o1 | enzyme activity | inhibitor |  | 1 µM | remaining activity | 97% |
| CSc1cccnc1N1CCN(Cc2nc3ccccc3[nH]2)CC1 | cell-free assay |  | competition with immobilised ligand | 1 µM | remaining binding | 98% |
| CC1CCCN1c1nccc(-c2cnn3ncccc23)n1 (stereo not shown) | binding |  |  | 1 µM | remaining binding | 99% |
| O=C(Nc1cnn(-c2csc(C(=O)NC3COC3)c2)c1)Nc1ccccc1Cl | enzyme activity | inhibitor |  | 5 µM | remaining activity | 97.7% |
| CN1CC(Oc2cnc(C#N)cc2-c2ccn3nc(NC(=O)C4CC4)cc3c2)C1 | enzyme activity | inhibitor |  | 1 µM | inhibition | -3% |
